Two molecules from ChEMBL document CHEMBL1154352, “Toll-like receptor 7 selective synthetic oligoribonucleotide agonists: synthesis and structure-activity relationship studies” (J Med Chem, 2009) can be followed below.

Test [1] deals with T1, Toll-like receptor 9 (Mus musculus) (UniProt Q9EQU3).
T1 sequence (whole entry): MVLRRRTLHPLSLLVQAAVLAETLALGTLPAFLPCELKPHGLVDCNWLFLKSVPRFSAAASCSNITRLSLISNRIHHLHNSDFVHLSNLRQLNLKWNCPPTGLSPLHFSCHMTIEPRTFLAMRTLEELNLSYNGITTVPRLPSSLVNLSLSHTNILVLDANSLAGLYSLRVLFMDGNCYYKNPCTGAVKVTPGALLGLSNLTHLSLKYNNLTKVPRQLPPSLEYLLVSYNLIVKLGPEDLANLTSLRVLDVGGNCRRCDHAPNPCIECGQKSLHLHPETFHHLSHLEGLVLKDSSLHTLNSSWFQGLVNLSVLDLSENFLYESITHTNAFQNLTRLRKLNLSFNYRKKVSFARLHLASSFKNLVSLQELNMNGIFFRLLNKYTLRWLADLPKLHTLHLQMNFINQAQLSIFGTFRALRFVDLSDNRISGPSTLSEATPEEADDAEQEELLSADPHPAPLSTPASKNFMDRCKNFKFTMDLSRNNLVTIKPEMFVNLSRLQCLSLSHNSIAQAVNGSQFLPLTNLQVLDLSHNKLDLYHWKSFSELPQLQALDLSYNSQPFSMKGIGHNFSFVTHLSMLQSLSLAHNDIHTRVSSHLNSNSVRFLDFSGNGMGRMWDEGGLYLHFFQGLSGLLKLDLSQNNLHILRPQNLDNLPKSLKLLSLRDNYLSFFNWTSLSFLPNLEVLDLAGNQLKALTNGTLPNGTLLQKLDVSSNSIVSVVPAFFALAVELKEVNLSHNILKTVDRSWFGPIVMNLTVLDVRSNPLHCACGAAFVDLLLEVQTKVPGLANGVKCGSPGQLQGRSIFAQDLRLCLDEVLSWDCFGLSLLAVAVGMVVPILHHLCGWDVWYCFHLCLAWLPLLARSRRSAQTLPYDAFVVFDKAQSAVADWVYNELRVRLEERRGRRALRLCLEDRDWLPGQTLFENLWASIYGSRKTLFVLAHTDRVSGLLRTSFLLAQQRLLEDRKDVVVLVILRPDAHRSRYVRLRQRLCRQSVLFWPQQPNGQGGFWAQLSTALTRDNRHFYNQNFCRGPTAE
Nature of the test: Activation of mouse TLR9 expressed in HEK293 assessed as induction of NF-kappaB activity reporter gene assay. It is filed as cell-based.

Test [2] deals with Splenocyte. Nature of the test: Immunomodulatory activity in C57BL/6 mouse splenocytes bearing TLR7 receptor assessed as IL12 release at 100 ug/ml after 24 hrs by ELISA. The class given is functional, cell-based. The essentials:
(§1)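 C57BL/6 splenocytes in RPMI 1640 with 10% FBS, penicillin/streptomycin, 2 mM L-glutamine, plated at 5 × 10^6 cells/mL; compounds in PBS added, 37 °C for 24 h. Supernatant IL-12 and IL-6 by ELISA; representative of three independent experiments.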

Test [3] relates to PBMC. Description: Immunomodulatory activity in human PBMC assessed as induction of IL12 at 100 ug/ml after 24 hrs. It is filed as functional, cell-based. Summed up:
(§2)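 Human PBMCs plated at 5 × 10^6 cells/mL; compounds dissolved in PBS added at various concentrations, 37 °C for 24 h. Supernatant cytokines/chemokines quantified with human Luminex multiplex kit.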

Test [4] deals with Splenocyte. Description: Immunomodulatory activity in C57BL/6 mouse splenocytes bearing TLR7 receptor assessed as IL6 release at 100 ug/ml after 24 hrs by ELISA. It is filed as functional, cell-based. Summed up: as §1
For test [5], the system named is PBMC. Description: Immunomodulatory activity in human PBMC assessed as induction of IFN-alpha at 100 ug/ml after 24 hrs.
For test [6], the system named is PBMC. Description: Immunomodulatory activity in human PBMC assessed as induction of TNFalpha at 100 ug/ml after 24 hrs. The class given is functional, cell-based. Summed up:
as §2

Test [7] addresses T2, Toll-like receptor 8 (Homo sapiens) (UniProt Q9NR97).
T2 sequence (whole entry): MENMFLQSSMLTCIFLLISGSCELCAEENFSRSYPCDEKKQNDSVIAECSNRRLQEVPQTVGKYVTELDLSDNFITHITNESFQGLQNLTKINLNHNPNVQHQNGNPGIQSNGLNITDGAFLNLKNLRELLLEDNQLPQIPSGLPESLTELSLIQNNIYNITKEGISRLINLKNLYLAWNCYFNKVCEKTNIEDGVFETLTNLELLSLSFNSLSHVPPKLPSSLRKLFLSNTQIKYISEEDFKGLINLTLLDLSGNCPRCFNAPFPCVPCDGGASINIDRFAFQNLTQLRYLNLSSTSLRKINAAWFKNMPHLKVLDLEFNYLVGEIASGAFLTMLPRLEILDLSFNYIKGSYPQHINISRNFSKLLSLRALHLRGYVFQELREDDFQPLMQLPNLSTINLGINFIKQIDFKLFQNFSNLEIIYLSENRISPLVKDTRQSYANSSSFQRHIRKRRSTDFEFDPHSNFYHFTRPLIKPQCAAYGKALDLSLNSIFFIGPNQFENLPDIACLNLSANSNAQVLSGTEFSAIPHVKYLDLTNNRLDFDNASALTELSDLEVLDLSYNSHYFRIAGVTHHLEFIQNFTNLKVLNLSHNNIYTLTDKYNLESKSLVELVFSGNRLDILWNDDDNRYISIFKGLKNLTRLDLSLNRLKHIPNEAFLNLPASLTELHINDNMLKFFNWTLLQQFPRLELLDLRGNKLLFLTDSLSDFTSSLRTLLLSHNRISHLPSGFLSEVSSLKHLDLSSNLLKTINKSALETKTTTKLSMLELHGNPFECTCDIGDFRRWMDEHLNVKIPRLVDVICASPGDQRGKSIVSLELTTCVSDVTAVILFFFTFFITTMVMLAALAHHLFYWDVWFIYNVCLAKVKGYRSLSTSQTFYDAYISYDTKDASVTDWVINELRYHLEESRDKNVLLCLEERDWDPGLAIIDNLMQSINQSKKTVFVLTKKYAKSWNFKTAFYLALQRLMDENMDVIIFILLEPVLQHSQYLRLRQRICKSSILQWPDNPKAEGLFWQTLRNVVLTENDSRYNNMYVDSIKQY
Nature of the test: Activation of human TLR8 expressed in HEK293XL assessed as fold induction of NF-kappaB activity at 50 ug/ml after 18 hrs by reporter gene assay relative to control. The essentials:
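HEK293 cells stably expressing human TLR7 or TLR8, transiently transfected with SEAP reporter plasmid; medium replaced, SIMRA compounds added, 18 h incubation. Supernatant SEAP measured by QuantiBlue; expressed as fold increase in NF-κB activity over PBS control. Tabulated data at 50 μg/mL, representative of three independent experiments.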

Active and inactive are the calls of the source. The calls are words filed in the database; no cut-off is given here.

Regarding `Nc1ccn([C@@H]2O[C@H](CO)[C@@H](OP(=O)(S)OC[C@H]3O[C@@H](n4ccc(=O)[nH]c4=O)[C@H](O)[C@@H]3OP(=O)(S)OC[C@H]3O[C@@H](n4ccc(=O)[nH]c4=O)[C@H](O)[C@@H]3OP(=O)(S)OC[C@H]3O[C@@H](n4ccc5c(=O)[nH]c(N)nc54)[C@H](O)[C@@H]3OP(=O)(S)OC[C@H]3O[C@@H](n4ccc(=O)[nH]c4=O)[C@H](O)[C@@H]3OP(=O)(S)OC[C@H]3O[C@@H](n4ccc5c(=O)[nH]c(N)nc54)[C@H](O)[C@@H]3OP(=O)(S)OC[C@H]3O[C@@H](n4cnc5c(N)ncnc54)[C@H](O)[C@@H]3OP(=O)(S)OC[C@H]3O[C@@H](n4ccc5c(=O)[nH]c(N)nc54)[C@H](O)[C@@H]3OP(=O)(S)OC[C@H]3O[C@@H](n4ccc(N)nc4=O)[C@H](O)[C@@H]3OP(=O)(S)OC[C@H]3O[C@@H](n4ccc(=O)[nH]c4=O)[C@H](O)[C@@H]3OP(=O)(S)OC[C@H]3O[C@@H](n4ccc(=O)[nH]c4=O)[C@H](O)[C@@H]3OP(=O)(S)OCC(O)COP(=O)(S)O[C@H]3[C@@H](O)[C@H](n4ccc(=O)[nH]c4=O)O[C@@H]3COP(=O)(S)O[C@H]3[C@@H](O)[C@H](n4ccc(=O)[nH]c4=O)O[C@@H]3COP(=O)(S)O[C@H]3[C@@H](O)[C@H](n4ccc(N)nc4=O)O[C@@H]3COP(=O)(S)O[C@H]3[C@@H](O)[C@H](n4ccc5c(=O)[nH]c(N)nc54)O[C@@H]3COP(=O)(S)O[C@H]3[C@@H](O)[C@H](n4cnc5c(N)ncnc54)O[C@@H]3COP(=O)(S)O[C@H]3[C@@H](O)[C@H](n4ccc5c(=O)[nH]c(N)nc54)O[C@@H]3COP(=O)(S)O[C@H]3[C@@H](O)[C@H](n4ccc(=O)[nH]c4=O)O[C@@H]3COP(=O)(S)O[C@H]3[C@@H](O)[C@H](n4ccc5c(=O)[nH]c(N)nc54)O[C@@H]3COP(=O)(S)O[C@H]3[C@@H](O)[C@H](n4ccc(=O)[nH]c4=O)O[C@@H]3COP(=O)(S)O[C@H]3[C@@H](O)[C@H](n4ccc(=O)[nH]c4=O)O[C@@H]3COP(=O)(S)O[C@H]3[C@@H](O)[C@H](n4ccc(N)nc4=O)O[C@@H]3CO)[C@H]2O)c(=O)n1` (some centres undefined), the result in test [1] was inactive. Further, the result with Splenocyte [2] and in the test with Splenocyte [4] was Active. Besides, the Activity with PBMC [3] is 1020 pg/mL; with PBMC [6], 403 pg/mL. Moreover, in the test on PBMC [5], the IFN-alpha came out at 138 pg/mL. Besides, the fold change (FC) in test [7] is 1.5.
As for `Nc1ccn([C@@H]2O[C@H](COP(=O)(S)O[C@H]3[C@@H](O)[C@H](n4ccc5c(=O)[nH]c(N)nc54)O[C@@H]3CO[C@H]3[C@@H](O)[C@H](n4cnc5c(N)ncnc54)O[C@@H]3COP(=O)(S)O[C@H]3[C@@H](O)[C@H](n4ccc5c(=O)[nH]c(N)nc54)O[C@@H]3COP(=O)(S)O[C@H]3[C@@H](O)[C@H](n4ccc(=O)[nH]c4=O)O[C@@H]3COP(=O)(S)O[C@H]3[C@@H](O)[C@H](n4ccc(N)nc4=O)O[C@@H]3COP(=O)(S)O[C@H]3[C@@H](O)[C@H](n4ccc5c(=O)[nH]c(N)nc54)O[C@@H]3COP(=O)(S)O[C@H]3[C@@H](O)[C@H](n4ccc(=O)[nH]c4=O)O[C@@H]3COP(=O)(S)O[C@H]3[C@@H](O)[C@H](n4ccc(=O)[nH]c4=O)O[C@@H]3CO)[C@@H](OP(=O)(S)OC[C@H]3O[C@@H](n4ccc(=O)[nH]c4=O)[C@H](O)[C@@H]3OP(=O)(S)OC[C@H]3O[C@@H](n4ccc(=O)[nH]c4=O)[C@H](O)[C@@H]3OP(=O)(S)OCC(O)COP(=O)(S)O[C@H]3[C@@H](O)[C@H](n4ccc(=O)[nH]c4=O)O[C@@H]3COP(=O)(S)O[C@H]3[C@@H](O)[C@H](n4ccc(=O)[nH]c4=O)O[C@@H]3COP(=O)(S)O[C@H]3[C@@H](O)[C@H](n4ccc(N)nc4=O)O[C@@H]3COP(=O)(S)O[C@H]3[C@@H](O)[C@H](n4ccc5c(=O)[nH]c(N)nc54)O[C@@H]3CO[C@H]3[C@@H](O)[C@H](n4cnc5c(N)ncnc54)O[C@@H]3COP(=O)(S)O[C@H]3[C@@H](O)[C@H](n4ccc5c(=O)[nH]c(N)nc54)O[C@@H]3COP(=O)(S)O[C@H]3[C@@H](O)[C@H](n4ccc(=O)[nH]c4=O)O[C@@H]3COP(=O)(S)O[C@H]3[C@@H](O)[C@H](n4ccc(N)nc4=O)O[C@@H]3COP(=O)(S)O[C@H]3[C@@H](O)[C@H](n4ccc5c(=O)[nH]c(N)nc54)O[C@@H]3COP(=O)(S)O[C@H]3[C@@H](O)[C@H](n4ccc(=O)[nH]c4=O)O[C@@H]3COP(=O)(S)O[C@H]3[C@@H](O)[C@H](n4ccc(=O)[nH]c4=O)O[C@@H]3CO)[C@H]2O)c(=O)n1` (some centres undefined), the outcome in test [1] was inactive. Moreover, the result in the test on Splenocyte [2] and in the test on Splenocyte [4] was Active. For the same molecule, the Activity in the test with PBMC [3] came to 1370 pg/mL; with PBMC [6] it was 415 pg/mL. For the same molecule, in the test with PBMC [5], the IFN-alpha is 145 pg/mL. Moreover, the fold change (FC) in test [7] is 0.4.
